# SENP7 block = blocks the human protease SENP7; recombinant SENP7, Z-RLRGG-aminoluciferin luminescence, 40 min; 330,000 compounds, 1.5% hits; inhibition, % at 5 µM; AID 434973;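 active = inhibition above about 50% at the single test dose, limit read from the data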;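 note: plate controls were DMSO with enzyme for no effect and no enzyme buffer wells for full effect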
# Target sequence (Q9BQF6 706-1050 limits assumed): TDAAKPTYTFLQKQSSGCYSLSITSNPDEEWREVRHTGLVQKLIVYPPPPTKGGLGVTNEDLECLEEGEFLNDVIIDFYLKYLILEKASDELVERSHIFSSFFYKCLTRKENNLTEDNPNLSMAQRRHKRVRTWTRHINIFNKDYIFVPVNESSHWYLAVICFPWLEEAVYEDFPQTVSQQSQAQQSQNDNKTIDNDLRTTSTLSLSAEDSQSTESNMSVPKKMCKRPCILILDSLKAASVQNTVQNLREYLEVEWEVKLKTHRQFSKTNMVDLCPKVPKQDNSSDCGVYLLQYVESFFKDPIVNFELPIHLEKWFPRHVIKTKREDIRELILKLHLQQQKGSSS
# Apaf1 inhib = blocks human Apaf-1 apoptosome activity; reconstituted apoptosome caspase-3 activity, DEVD-Rh110 fluorescence; inhibition, % at 20 µM; 330,000 compounds, 0.71% hits; AID 489030; active = inhibition of at least 40% at 20 µM;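 note: plate controls were DMSO wells for no effect and DEVD-CHO caspase inhibitor wells for full effect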
#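 Material: reconstituted apoptosome with Apaf-1, cytochrome c, caspase-9, procaspase-3, dATP; medium: pH 7.5 Hepes buffer with CHAPS, BSA, DTT; also added: cytochrome c and DEVD-Rh110 substrate; timing: 30 min plus 50 min, RT; signal: Rh110 fluorescence intensity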
# SENP8 block-1 = inhibitors of human SENP8 protease; 360,000 compounds, 0.64% hits; recombinant SENP8, Nedd8 substrate fluorescence; inhibition, % at 20 µM; Q96LD8; AID 602440; in the data active = inhibition mostly above about 40%, no sharp cut-off; inactive = mostly below about 27%
# Target sequence (Q96LD8 whole entry, looked up): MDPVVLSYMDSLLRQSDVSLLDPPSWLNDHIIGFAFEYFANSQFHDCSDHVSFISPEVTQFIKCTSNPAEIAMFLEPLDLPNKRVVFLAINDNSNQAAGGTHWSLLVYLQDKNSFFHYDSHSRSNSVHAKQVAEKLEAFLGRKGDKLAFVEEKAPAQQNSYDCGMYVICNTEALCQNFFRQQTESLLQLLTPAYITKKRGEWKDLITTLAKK
# SENP6 inh = blocks the human protease SENP6; 330,000 compounds, 1.8% hits; inhibition, % at 10 µM; Q9GZR1; Recombinant SENP6 catalytic domain, aminoluciferin luminescence;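 active = inhibition above about 50% at the single tested dose, limit read from the data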;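 note: plate controls were DMSO wells with enzyme for no effect and DMSO wells lacking enzyme for full effect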
# SENP8 block-2 = inhibitors of human SENP8 protease. purified SENP8, Z-RLRGG-aminoluciferin cleavage, luminescence. AID 2540. inhibition, % at 10 µM. 330,000 compounds, 1.2% hits; in the data active = inhibition above about 50%
# UBC13 polyUb = inhibitors of human UBC13 polyubiquitin chain formation. P61088. TR-FRET. inhibition, % at 20 µM. 330,000 compounds, 0.47% hits; in the data active = inhibition above about 45%, passing the limit was not always enough
# SENP8 confirm = confirmation of human SENP8 protease inhibitors | AID 488912 | inhibition, % at 12.5 µM | Recombinant SENP8, Z-RLRGG-aminoluciferin luminescence, 60 min | 6,200 compounds, 40% hits | shares compounds with SENP7 block;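 active = mean inhibition across replicates above about 50%, limit read from the data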
# SENP6 conf = human SENP6 inhibition, confirmed; shares compounds with SENP7 block; recombinant SENP6, Z-RLRGG-aminoluciferin luminescence; inhibition, % at 12.5 µM; 6,200 compounds, 58% hits
# SENP7 conf = human SENP7 inhibition, confirmed | recombinant SENP7, Z-RLRGG-aminoluciferin luminescence, 40 min | AID 488917 | shares compounds with SENP7 block | inhibition, % at 12.5 µM | 6,200 compounds, 69% hits
# Casp3 select = inhibits human caspase-3 in SENP selectivity test. purified caspase-3, Z-DEVD-aminoluciferin luminescence, 60 min. 6,200 compounds, 60% hits. shares compounds with SENP7 block. inhibition, % at 12.5 µM;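 active = mean inhibition above about 50%, limit read from the data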;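 note: plate controls were enzyme with DMSO for no effect and wells without caspase-3 for full effect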
# SENP luc ctr = interferes with luciferase luminescence in SENP counter-screen | shares compounds with SENP7 block | inhibition, % at 12.5 µM | Pre-incubated SENP8/Z-RLRGG-aminoluciferin, luciferase luminescence interference | 6,200 compounds, 39% hits;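 active = mean inhibition above about 50% when retested at one dose, limit read from the data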;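 note: plate controls were DMSO wells with completed reaction for no effect and substrate without enzyme for full effect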
# Numbers without * were called inactive; i = inactive; x = no result given. Hits are enriched below; roughly 3.1% of the tested compounds scored in any of these assays.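 Rule for the calls, unless noted: active = mean inhibition above about 50% in the one-dose retest (limit read from the data); inactive = the rest.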
SMILES,SENP7 block,Apaf1 inhib,SENP8 block-1,SENP6 inh,SENP8 block-2,UBC13 polyUb,SENP8 confirm,SENP6 conf,SENP7 conf,Casp3 select,SENP luc ctr
Oc1cc(-c2ccncc2)cc2cccnc12,-11.0,3.3,13.9,-17.3,-15.4,-39.3,x,x,x,x,x
COc1ccc(C(=O)O/N=C(\N)c2ccccc2)c(OC)c1,81.5*,-5.9,9.2,91.8*,82.0*,-17.7,76.0*,69.3*,89.4*,84.7*,71.6*
O=C1c2ccccc2C(c2nnnn2Cc2ccccc2)N1CCc1ccc(O)cc1 (stereo not drawn),x,x,7.3,x,x,x,x,x,x,x,x
CN(C)c1ccc(N=Nc2nccs2)cc1,x,x,36.9,x,x,x,x,x,x,x,x
CC(C)Nc1ncnc2c1ncn2[C@H]1CN(Cc2ccc(F)cc2)C[C@@H](CO)O1,x,x,15.6,x,x,x,x,x,x,x,x
CCc1ccc(S(=O)(=O)Nc2ccc(-c3nc4cccnc4s3)cc2)s1,-8.9,8.8,-461.3,21.0,7.4,6.2,x,x,x,x,x
CCCNC(=O)c1cc(C2CCCCN2S(C)(=O)=O)on1 (stereo not drawn),x,x,6.4,x,x,x,x,x,x,x,x
COC(=O)COc1ccc2cc(-c3ccccc3)c(=O)oc2c1,49.8,-4.0,-399.5,55.3*,34.4,24.0,16.0,44.1,7.1,23.1,2.5
CCN(CC)c1ccc(/C=N/NC(=O)c2ccco2)cc1,x,x,-409.1,x,x,x,x,x,x,x,x
Oc1ccc(-c2csc(Nc3ccccn3)n2)c(O)c1,35.7,25.5,4.9,71.2*,41.6,12.7,52.8*,67.5*,89.1*,15.5,81.5*
Fc1cccc(Cc2c(-c3ccccc3)nc3ccc(Cl)cn23)c1,x,x,-187.4,x,x,x,x,x,x,x,x
COc1ccc(NC(=O)c2cc3ccccn3n2)cc1,69.1*,11.1,14.8,70.6*,58.1*,-9.6,76.9*,74.8*,93.8*,87.8*,79.4*
Fc1ccc(COc2ccc(C(=S)N3CCCC3)cc2)cc1,40.0,13.9,11.8,62.2*,38.0,1.9,60.1*,54.2*,75.5*,46.0,28.1
CCc1nc2ccc(C(=O)Nc3cc(-c4ccccc4)ccc3OC)cn2c1N(C)Cc1nccs1,x,x,-11.2,x,x,x,x,x,x,x,x
O=C(Nc1ccc2ccccc2c1)c1onc2c1CCCC2,51.8*,18.9,0.7,80.2*,64.9*,-4.0,38.9,81.5*,93.0*,60.5*,43.5
CSc1ccc(/C=N/NC(=O)c2cc(O)cc(O)c2)cc1,43.4,-8.7,-169.4,58.2*,22.1,-5.9,59.1*,57.9*,84.4*,65.2*,64.9*
Nc1nc(NCCO)nc(NC2CCCCC2)c1[N+](=O)[O-],-11.2,18.1,18.4,-35.9,-13.0,0.8,x,x,x,x,x
Cc1ccc(C)c(-n2sc3ccc(F)cc3c2=O)c1,6.4,-1.8,17.3,-11.6,-1.5,-11.6,x,x,x,x,x
COc1cccc2c1C(=O)O/C2=C/c1ccc2c(c1)OCO2,97.8*,-18.1,i,19.0,87.9*,9.9,22.0,18.7,22.4,74.4*,-11.0
CCOc1ccc(C2Nc3cccc4cccc(c34)N2)cc1OC,3.7,21.6,23.5,-26.5,1.6,-34.3,x,x,x,x,x
CCc1nc2ccc(C(=O)Nc3cccc(NS(C)(=O)=O)c3)cn2c1N(CC)Cc1cccc(Br)c1,x,x,-1.0,x,x,x,x,x,x,x,x
O=C(Nc1ccn(CCCN2CCN(Cc3ccc(F)cc3)CC2)c(=O)n1)OCc1ccccc1,x,x,19.6,x,x,x,x,x,x,x,x
COc1cccc(OC)c1C(=O)Nc1cccc(-c2nc3ccccc3[nH]2)c1,-0.2,-9.0,-8.9,-0.6,-1.6,4.2,x,x,x,x,x
CCC(=O)Oc1ccc(-c2cnc3ccccc3n2)cc1,93.7*,8.6,-26.0,94.2*,88.5*,-11.8,-14.7,91.6*,100.6*,87.7*,37.7
COCc1cccc(-c2csc(C(NC(C)=O)c3cccc(OC)c3)n2)c1 (stereo not drawn),x,x,9.4,x,x,x,x,x,x,x,x
SMILES,SENP7 block,Apaf1 inhib,SENP8 block-1,SENP6 inh,SENP8 block-2,UBC13 polyUb,SENP8 confirm,SENP6 conf,SENP7 conf,Casp3 select,SENP luc ctr
CCc1cccc2c(C(=O)COC(=O)c3ccccc3)c[nH]c12,53.3*,11.2,17.6,60.3*,24.9,10.0,7.3,5.2,73.4*,23.2,46.1
Cc1occc1C(=O)/C(C#N)=C/c1ccc(O)c(Br)c1,92.6*,4.2,17.9,97.6*,96.9*,-115.9,98.3*,100.3*,102.8*,97.3*,97.3*
O=C(C[C@@H]1C=C[C@H](NC(=O)Cc2ccccn2)[C@@H](CO)O1)NCCc1ccccc1,x,x,8.1,x,x,x,x,x,x,x,x
CSc1ccc(NC(=O)Nc2cccn(Cc3ccccc3F)c2=O)cc1,49.2,6.6,-189.5,63.4*,43.6,10.3,20.8,9.3,43.0,26.2,-2.3
O=c1[nH]c(/C=C/c2ccc(Br)cc2)nc2ccccc12,89.3*,10.5,-242.2,21.9,31.2,7.3,17.7,21.0,15.0,21.2,-2.1
Cc1c(C(=O)O)cnc2cc(-c3ccc(Cl)cc3)nn12,82.5*,10.6,-374.4,90.7*,82.2*,4.8,89.2*,88.0*,99.6*,92.9*,87.3*
